Screening results as filed in PubChem BioAssay.
Sampled rows, rich in hits. Any-hit rate of the full collection: about 3.5%.
MrgX1 PAM = allosterically activates human MrgX1 receptor signaling | 310,000 tested, 0.63% active | Q96LB2 | B-score at 10 µM | MrgX1-HEK293, Fluo-4 calcium flux, FDSS; hits give high values;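 active means plate-corrected calcium response at least 3 library SD above typical, normal starting fluorescence, not activating the receptor alone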;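 further: compound read alongside a low EC10 to EC30 dose of BAM8-22 agonist; peak minus trough fluorescence over baseline measured at the second addition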
MrgX1 agonist = activates human MrgX1 receptor signaling; Q96LB2; MrgX1-HEK293 cells, Fluo-4 calcium fluorescence, agonist mode; hits give high values; B-score at 10 µM; 310,000 tested, 0.44% active; AID 588627;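 active means calcium response B-score plate-corrected fluorescence ratio at least 3 library SD, with starting fluorescence B-score inside 5 SD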
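Material – MrgX1-expressing HEK293 cells · Input – 15,000 cells seeded per well · Dosing – compound as first of three additions · Times – overnight seeding, then 1 h dark dye loading · Measured by – kinetic Fluo-4 NW fluorescence of intracellular calcium · Read-out – B-scored fluorescence response ratio · Benchmarks – positive and negative control wells on each plate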
RGS4 inh = inhibitors of human RGS4; P49798; 310,000 tested, 0.45% active; HEK293 M3R/RGS4 inducible, Fluo-4 calcium flux; hits give high values; triggered by carbachol at its EC20; B-score at 10 µM; AID 463165;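 active means B-score, a plate-corrected calcium signal, over three deviations above library mean, with baseline fluorescence within five deviations of library mean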;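 further: RGS4 expression induced by doxycycline in cells with stable M3 receptor; B-score is computed from the integrated fluorescence ratio over baseline after carbachol; higher B-score means a larger calcium signal and so more RGS4 inhibition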
Target sequence (P49798 whole entry, looked up): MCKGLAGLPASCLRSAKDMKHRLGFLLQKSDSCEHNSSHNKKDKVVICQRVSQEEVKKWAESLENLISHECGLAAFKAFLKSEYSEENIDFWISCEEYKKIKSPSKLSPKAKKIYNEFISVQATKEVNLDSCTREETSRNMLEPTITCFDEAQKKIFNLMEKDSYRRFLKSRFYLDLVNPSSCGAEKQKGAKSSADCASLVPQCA
RGS4 pot = RGS4 potentiation or activation; HEK293 M3R/inducible RGS4, carbachol calcium flux Fluo4; hits give low values; B-score at 10 µM; 310,000 tested, 0.92% active; AID 463111;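 active means B-score of the integrated calcium signal more than 4 SD below the library mean, with starting fluorescence not abnormally high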;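 further: negative B-score means reduced calcium response which marks RGS4 activation or potentiation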
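Assay system: HEK293 FlpIn-TREx cells, stable M3R, doxycycline-inducible RGS4 / Probe or stimulus: carbachol, ECmax concentration / Times: overnight RGS4 induction, 30 min dye load 37 °C, 20 min compound RT / Signal: kinetic calcium fluorescence imaging with Fluo4-AM dye, 2 µM / Measure: Agonist-evoked peak-minus-minimum fluorescence over baseline, integrated ratio, B score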
MrgX1 antag = blocks BAM8-22 activation of human MrgX1 receptor. Q96LB2. MRGX1-HEK293 calcium flux, Fluo-4, BAM8-22 antagonism; hits give low values. B-score at 10 µM. 310,000 tested, 1.3% active;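 active means calcium-response B-score plate-corrected more than 3 library SD below zero, starting fluorescence within 5 deviations, no agonist response on first addition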;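 further: peak minus trough fluorescence over baseline after final BAM8-22 challenge near maximal dose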
Numbers without * were called inactive; i = inactive.

SMILES | MrgX1 PAM | MrgX1 agonist | RGS4 inh | RGS4 pot | MrgX1 antag
Cc1nc(N2CCCCC2)c2c(C)c(C(=O)Nc3ccc4c(c3)OCCO4)sc2n1 | i | i | i | -7.01* | i
O=C1c2ccccc2CC1(Cc1ccccc1)Cc1ccccc1 | i | i | i | -7.07* | i
N#CCC(=O)N1CCN(C=O)CC1 | i | i | i | i | -5.53*
Cc1cccc(NC(=O)CN2C(=O)S/C(=C\C(=O)Nc3ccc(Cl)cc3)C2=O)c1 | i | i | i | i | -5.74*
CC(C)N1CCc2c(sc(NC(=O)CN3C(=O)c4ccccc4C3=O)c2C(N)=O)C1 | i | i | i | i | i
CSc1nnc2n(C)c3c(c(=O)n12)C1(CCCC1)Cc1ccccc1-3 | i | i | i | i | i
O=C(NCCCN=C1NS(=O)(=O)c2ccccc21)c1ccc(Cl)cc1 | i | i | i | i | i
Cc1ccc(-c2csc(NC(=O)c3ccc(Br)cc3)c2C(=O)O)cc1 | i | 30.7* | i | i | i
Cc1cccc(-c2nnc(-c3cccc(NC(=O)Cc4cccs4)c3)o2)c1 | i | i | i | -7.41* | i
O=C(Nc1ccc(Cl)cc1)c1ccc2ncsc2c1 | i | i | i | i | i
CN(C)CC/C=C1/c2cc(F)ccc2Sc2ccc(Cl)cc21 | i | i | i | -10* | i
COc1cccc(/C=C/C(=O)c2cccc([N+](=O)[O-])c2)c1OC | i | i | i | i | i
COc1ccc(CCNC(=O)COC(=O)c2ccc(N3CCCC3=O)cc2)cc1OC | i | i | i | i | i
Cc1ccc(C)c(OCc2cc(C(=O)N3CCc4sccc4C3)no2)c1 | i | i | i | i | i
O=C(N/N=C/c1cn(-c2ccccc2)nc1-c1cccs1)c1ccc(Cl)cc1 | i | i | i | -6.95* | i
O=C(c1ccncc1)c1ccc(N2CCN(C3CC(=O)N(Cc4ccccc4)C3=O)CC2)cc1 (stereo not drawn) | i | i | i | i | i
CCc1nnc(NC(=O)CN2C(=O)/C(=C/c3cc(OC)c(OC)c(OC)c3)SC2=S)s1 | i | i | i | i | i
Cc1c(C(=O)N2CCN(Cc3ccc4c(c3)OCO4)CC2)sc2ncnc(N3CCN(c4ccccc4F)CC3)c12 | i | i | i | i | -5.37*
COc1ccc(/C=N/n2c(C)nnc2C)c(OC)c1 | i | i | i | i | i
O=C1c2cccc3c([N+](=O)[O-])ccc(c23)C(=O)N1O | i | i | i | i | -8.56*
Cc1ccsc1C=C1C(=O)c2ccccc2C1=O | i | i | i | i | i
CCn1c2ccccc2c2cc(NC(=O)c3ccc(Br)o3)ccc21 | i | i | i | i | -7.51*
CCn1ccnc1CNC(=O)c1ccc2oc(CCCc3ccccc3)nc2c1 | i | i | i | i | i
CCN=C1S/C(=C\c2ccc(OCC)c(OC)c2)C(=O)N1CC | i | i | i | i | -5.05*
O=C(CSc1nnc(C2COc3ccccc3O2)o1)N1CCOCC1 (stereo not drawn) | i | i | i | i | i
SMILES | MrgX1 PAM | MrgX1 agonist | RGS4 inh | RGS4 pot | MrgX1 antag
COc1ccc(-n2c(NC(=O)c3ccco3)c(C#N)c3nc4ccccc4nc32)cc1 | 7.11* | i | i | i | i
O=C1/C(=C\c2cccc([N+](=O)[O-])c2O)SC(=S)N1Cc1ccccc1 | i | i | i | i | -8.03*
COc1ccccc1NC(=S)N(Cc1ccccc1)Cc1cccnc1 | i | i | i | i | i
COCCn1c(SCc2cccc([N+](=O)[O-])c2)nc2ccccc2c1=O | i | i | i | i | i
O=C1C=CC(=O)N1c1cccc(-c2ccccc2)c1 | i | i | i | -9.46* | i
CCOc1ccc(S(=O)(=O)N2CCN(C(=O)Cc3ccc(S(=O)(=O)N4CCOCC4)s3)CC2)cc1 | i | i | i | -7.27* | i
O=C(NNC(=O)c1cc(Cl)ccc1O)c1cccc(S(=O)(=O)N2CCOCC2)c1 | i | i | i | i | -4.85*
